Screening data deposited in PubChem BioAssay by several laboratories.
Granule exo inh: LAMP-1 surface exposure blockers, TALL-104 cells – cell-based, flow cytometry, MLPCN library, primary screen; TALL-104 LAMP-1 surface exposure; cells stimulated with thapsigargin and PMA; inhibition, % at 10 µM; 360,000 compounds, 0.66% hits;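 active = inhibition above about 55%, limit read from the data; inconclusive = no clear call, values can overlap the other calls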
CSN inh: inhibitors of CSN-mediated cullin deneddylation, primary screen, biochemical, fluorescence polarization, uHTS; Purified CSN, SCF-Nedd8-OG deneddylation; inhibition, % at 12.5 µM; 360,000 compounds, 0.38% hits;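 active = pattern-corrected inhibition above about 35%, with an unprinted fluorescence ratio check between 0.5 and 1.5, limit read from the data, passing the limit was not always enough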
Target sequence (Q92905 whole entry, looked up, one chain of several): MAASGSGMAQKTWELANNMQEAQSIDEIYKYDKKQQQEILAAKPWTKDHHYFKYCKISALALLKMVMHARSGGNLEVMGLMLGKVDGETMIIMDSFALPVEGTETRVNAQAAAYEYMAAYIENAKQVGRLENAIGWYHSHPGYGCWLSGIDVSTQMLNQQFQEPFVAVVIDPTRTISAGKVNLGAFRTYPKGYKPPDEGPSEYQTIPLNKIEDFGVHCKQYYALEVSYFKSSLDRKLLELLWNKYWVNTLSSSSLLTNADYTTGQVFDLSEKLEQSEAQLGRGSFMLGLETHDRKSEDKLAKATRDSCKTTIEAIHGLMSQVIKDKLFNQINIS
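Schedule: reaction 90 min, room temperature / Assay system: HEK293T-derived human Csn5 enzyme / Input: Csn5 at 0.24 nM final / Measure: inhibition of Csn5 cleavage, % / Control set: substrate-only high control, full reaction low control / Technique: fluorescence polarization of the substrate / Buffer or medium: Tris/NaCl/DTT buffer, pH 7.5 / Reagent: SCFSkp2-Nedd8OG substrate at 10 nM final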
HNF4A DNA FP: change in binding of human HNF4A to DNA, primary screen, biochemical, fluorescence polarization, FITC-DNA; 1 h; Hepatocyte nuclear factor 4-alpha (Homo sapiens), P41235; 360,000 compounds, 0.3% hits; activity change, % at 10 µM; AID 1224865, 2016; in the data active = activity change above about 30%, passing the limit was not always enough
Myeloid diff 2: induction of myeloid progenitor differentiation, primary screen, cell-based, flow cytometry, MLPCN library; ER-HoxA9 myeloid progenitors, lysozyme-GFP differentiation; calls only at 10 µM; 360,000 compounds, 1% hits;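 active = normalized GFP-positive differentiation at or above the plate's own cutoff, the solvent-only control mean plus 3 SD; inconclusive = no clear call, values can overlap the other calls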;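 also: cells exposed to compound for four days before flow analysis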
Numbers stand for hits; . = inactive; ? = inconclusive; / = not tested or not shown; + = active, no number. The list is not random: actives were taken first. Their share in the collection is about 2.2%.

SMILES | Granule exo inh | CSN inh | HNF4A DNA FP | Myeloid diff 2
Cc1sc2nc(CN3CCCCC3)nc(Cl)c2c1C | . | . | . | +
COc1ccc(C)cc1S(=O)(=O)NCC(c1ccco1)N1CCc2ccccc2C1 (centres undefined) | . | . | . | .
Cn1cnc2ncnc(Oc3ccc(Br)cc3)c21 | . | . | . | ?
Cc1sc2ncnc(SCC(=O)NC(=O)NCc3ccco3)c2c1C | . | . | . | +
CCCCN1CCNC[C@@H]1Cc1ccc(O)cc1 | . | . | . | +
O=[N+]([O-])c1ccc(-c2ccc(/C=N/Nc3nc(N4CCCCC4)nc(N4CCCCC4)n3)o2)cc1 | . | . | . | +
N#Cc1ccsc1NC(=O)c1cccc(-n2cnnn2)c1 | . | 38.0 | 41.8 | .
CCCC(CCC)C(=O)Nc1cccc(-c2cn3c(n2)SCC3)c1 | . | . | 38 | .
[O-]/C(=C(\C(=S)Nc1ccccc1F)[n+]1ccccc1)c1ccc(OC(F)F)cc1 | . | . | 75 | .
Cc1ccccc1-n1ccnc1SCC(=O)Nc1cccc(S(=O)(=O)NC2=NCCC2)c1 | . | . | . | .
CCc1ccc(/C=C2\SC(=S)N(CCCC(=O)N3CCN(C)CC3)C2=O)cc1 | 72 | . | . | .
COc1cccc(/C=C2\SC(=S)N(C(Cc3ccccc3)C(=O)O)C2=O)c1 (centres undefined) | . | . | 54 | .
O=Nc1c(-c2cccc([N+](=O)[O-])c2)nc2ncccn12 | 74 | . | . | /
CC(=NO)c1ccc2c(c1)Cc1cc([N+](=O)[O-])ccc1-2 | . | . | . | .
COc1cc(SC)ccc1C(=O)Nc1cccc(S(=O)(=O)NC2=NCCC2)c1 | . | . | . | .
Nc1nn(-c2cccc(F)n2)cc1-c1ccc(Cl)cc1 | . | . | . | .
COc1cc(-c2nnc(SCC(=O)N(Cc3ccccc3)C(C)(C)C)o2)cc(OC)c1OC | . | . | . | +
COc1ccc(N=Cc2c(O)ccc3ccccc23)cc1 | . | 50.7 | 72.1 | .
O=C(Nc1ccccc1C(F)(F)F)NC1(C(=O)N2CCOCC2)CCCCC1 | . | 43 | . | .
CC(=O)N1Cc2ccccc2CC1C(=O)N1CCN(c2ccccc2)CC1 (centres undefined) | . | . | . | .
C/C(=C(/CCO)SSCC1CCCO1)N(C=O)Cc1cnc(C)nc1N (centres undefined) | . | . | . | +
CC(C)(C)n1ncc2c(=O)n(Cc3ccc(Cl)c(Cl)c3)cnc21 | . | . | . | +
Cn1cccc1/C=C1\SC(=Nc2ccccc2)NC1=O | 56 | . | . | ?
CCCCCCC(=O)N(O)C1CC(=O)N(c2ccc(Br)cc2)C1=O (centres undefined) | 102.9 | . | . | .
CCOc1ccc(-n2c(C)nc3cc(C(=O)NCC4CCCO4)ccc32)cc1 (centres undefined) | . | . | . | .
SMILES | Granule exo inh | CSN inh | HNF4A DNA FP | Myeloid diff 2
COc1ccc(-c2nn(-c3ccccc3)cc2C(=O)N2CCN(S(=O)(=O)c3cccc(F)c3)CC2)cc1 | . | . | . | .
Cc1ccc(NC(=O)Cn2nnc(C(=O)NCCc3ccccc3)c2N)c(C)c1 | . | 55 | . | .
Cc1cc(=O)c2ccccc2n1CC(=O)NCc1ccccc1 | . | . | 30 | .
OCCNc1c2ccccc2nc2c(F)c(F)c(F)c(F)c12 | . | . | . | /
CC(C)C(NC(=O)c1ccco1)C(=O)OCC(=O)c1ccccc1 (centres undefined) | . | . | . | .
CC(O)C(NS(=O)(=O)c1ccc(Cl)cc1)C(=O)OCCOc1ccc(F)cc1 (centres undefined) | . | . | . | .
O=C(N/N=C/c1ccc(OC(=O)c2cccc(Br)c2)cc1)c1cccnc1 | . | . | . | /
O=[N+]([O-])c1ccc(O)c(/C=N/n2cnc3ccccc32)c1 | . | . | . | .
O=C(N/N=C/c1cccs1)C(=O)Nc1cccc(Cl)c1 | . | . | . | .
COCCCN(C(=O)c1cc2c(s1)CCCCC2)c1c(N)n(Cc2ccccc2)c(=O)[nH]c1=O | . | . | . | .
O=C1c2ccccc2-c2onc3ccc(NCc4ccco4)c1c23 | 56 | . | . | /
CN1CCN(c2nc(Nc3ccc(F)cc3)nc(Nc3ccc(F)cc3)n2)CC1 | . | . | . | .
Cc1cc(N2CCCC2)ccc1/C=C1/C(=O)N(C)C(=S)N1C | . | . | . | +
O=C(O)CCNc1nc(C(F)(F)F)nc2ccccc12 | . | . | . | +
O=C(O)c1ccc(NC(=S)NC(=O)c2cccnc2)cc1 | . | . | . | .
CCN(CC)CCNc1ccc(CO)c2sc3ccccc3c(=O)c12 | . | . | . | ?
Cc1ccc(S(=O)(=O)CCSc2nc(C)cc(C(F)(F)F)c2C#N)cc1 | . | . | . | +
CN(C(=O)c1cccc(NC(=O)Cc2cccc(NC(=O)C3CCN(C(=O)c4ccccc4)CC3)c2)c1)C1CCCC1 | . | . | . | .
Cc1cc(C(=O)OCC(=O)N(C)c2ccccc2)c(C)o1 | . | . | . | .
CC(C)CC(=O)Nc1c(C(=O)N2CCN(Cc3ccccc3)CC2)oc2ccccc12 | . | . | . | .
Cc1ccccc1S(=O)(=O)c1c(C)cc(C)n(C)c1=O | . | 43 | . | .
O=C1c2ccccc2NC(c2cccc([N+](=O)[O-])c2)N1CCc1ccccc1 (centres undefined) | 76 | . | . | .
Cc1cc(C)c(S(=O)(=O)/N=C2\C=C(Nc3ccc(C(=O)O)cc3)C(=O)c3ccccc32)c(C)c1 | . | . | . | .
Cc1ccc(C(=O)N/C(=C\c2cccs2)C(=O)NCCCN2CCOCC2)cc1 | . | . | . | .
CC(NC(=O)COC(=O)CCC(=O)c1ccc(F)cc1)c1ccccc1 (centres undefined) | . | . | . | .
SMILES | Granule exo inh | CSN inh | HNF4A DNA FP | Myeloid diff 2
CC1=NN(c2ccccc2)C(=O)/C1=C\c1cn(CCC#N)nc1-c1ccc(Cl)cc1 | . | . | 35 | .
COc1ccccc1N/C=C/c1onc(C)c1[N+](=O)[O-] | . | . | 69.2 | .
CCN1CCSc2ccc(C(=O)NCc3ccccc3F)cc21 | . | . | . | +
O=C1C(Nc2ccc(O)cc2)=C/C(=N/S(=O)(=O)c2cccs2)c2ccccc21 | 57 | . | . | ?
CC1=C(C)/C(=N\OS(=O)(=O)c2ccccc2)C=CC1=O | 96.8 | . | . | /
Cc1cc2oc(C(=O)N(Cc3ccccc3)c3ccccn3)cc(=O)c2cc1Cl | 57 | . | . | .
O=C(Cc1cccs1)N(Cc1ccco1)C1(C(=O)NC2CCCCC2)CCCCC1 | . | . | . | .
Cc1ccc(C(=O)CSc2nc(-c3ccccc3)ccc2C#N)cc1 | . | . | . | +
